What all share (format): functional
Assay [1] has as its system LNCaP. As to the kind of experiment: Inhibition of cell growth was determined in LNCaP cell line of human prostate tumor using MTT assay, on day 6 after treatment. As to conditions: 144 h, read-out: ID50 (the source's name). Summed up: (§1)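 Cells in Eagle's MEM with 10% fetal calf serum and nonessential amino acids were seeded at 500 cells/well and incubated overnight at 37 °C in humidified 95% air/5% CO2. Drug dilutions were then added, each concentration in quadruplicate, with buffer-only control columns, for 6 days. MTT (25 µL of 5 mg/mL) was added for 4 h at 37 °C.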

In assay [2] the test system is PC-3. Briefly: Inhibition of cell growth was determined in PC-3 cell line of human prostate tumor using MTT assay, on day 6 after treatment. As to conditions: PC-3, 144 h, read-out: ID50 (the source's name). Summed up:
as §1

Assay [3] has as its system DU-145. Briefly: Inhibition of cell growth was determined in DU145 cell line of human prostate tumor using MTT assay, on day 6 after treatment. As to conditions: DU-145, 144 h, read-out: ID50 (the source's name). Summed up: as §1
On the technique in general: Tetrazolium assays rely on reduction of a dye to a coloured formazan, in cell work by metabolically active cells.

The subject of assay [4] is DuPro. As to the kind of experiment: Inhibition of cell growth was determined in DUPRO cell line of human prostate tumor using MTT assay, on day 6 after treatment. Particulars: 144 h, read-out: ID50 (the source's name). The essentials:
as §1

For nine compounds, IC50 results are on record in ChEMBL document CHEMBL1134338, “cis-Unsaturated analogues of 3,8,13,18,23-pentaazapentacosane (BE-4-4-4-4): synthesis and growth inhibitory effects on human prostate cancer cell lines” (2001).

Regarding `CCNCCCCNC/C=C\CNC/C=C\CNCCCCNCC`, the figures for the IC50 in assay [1] and in assay [2] were 150 nM and above 31200 nM, respectively.

On to `CCNC/C=C\CNCCCCNC/C=C\CNCCCCNCC`, for which the IC50 in assay [3] was 340 nM; in assay [4], above 31200 nM; in assay [1], 540 nM; in assay [2], above 31200 nM.

Take `CCNCCCCNC/C=C\CNCCCCNCCCCNCC`: the IC50 in assay [3] was 80 nM; in assay [1] it was 90 nM; in assay [2] it was above 31200 nM.

Consider `CCNC/C=C\CNC/C=C\CNC/C=C\CNCCCCNCC`, for which the IC50 is above 31200 nM in assay [4], 240 nM in assay [1] and above 31200 nM in assay [2].

Consider `CCNC/C=C\CNCCCCNCCCCNCCCCNCC`, for which the IC50 in assay [1] came out at 140 nM.

In the case of `CCNC/C=C\CNC/C=C\CNCCCCNC/C=C\CNCC`, the results for the IC50 in assay [4] and in assay [1] were above 31200 nM and 320 nM, respectively.

With `CCNC/C=C\CNC/C=C\CNCCCCNCCCCNCC`, the IC50 was 150 nM in assay [1] and above 31200 nM in assay [2].

Consider `CCNC/C=C\CNCCCCNCCCCNC/C=C\CNCC`, for which the IC50 in assay [4] is 250 nM; in assay [1] it was 300 nM; in assay [2], 500 nM.

Take `CCNC/C=C\CNC/C=C\CNC/C=C\CNC/C=C\CNCC`: the IC50 in assay [1] amounted to 550 nM; in assay [2] it was 200 nM.
